Assay results from ChEMBL document CHEMBL1146363, “Synthesis of novel diarylpyrimidine analogues of TMC278 and their antiviral activity against HIV-1 wild-type and mutant strains” (Eur J Med Chem, 2007).

How the values were obtained:
[1] = Cytotoxicity against human MT4 cells after 3 days by EGFP based replication assay; type: cell-based
Procedure, shortened: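 Uninfected MT4-CMV-EGFP cells, which express EGFP constitutively, were exposed to serial 4-fold compound dilutions at 37 °C for 3 days. EGFP was read by argon laser-scanning microscopy. CC50 was obtained by linear interpolation of EGFP signal against log concentration.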

[2] = tested on: Human immunodeficiency virus 1; test: Antiviral activity against HIV1 LAI with RT Y188L mutation in MT4 cells by EGFP based replication assay; type: functional, organism-based; details: Human immunodeficiency virus 1, LAI
Procedure, shortened: (§1)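 MT4-LTR-EGFP indicator cells (EGFP under HIV-1 LTR, induced via Tat) mixed with HIV-1 LAI or LAI-derived RT mutant and serial 4-fold compound dilutions; incubated 37 °C for 3 days. EGFP expression read by argon laser-scanning microscopy. EC50 = concentration inhibiting 50% of virus-induced EGFP signal, by linear interpolation of signal versus log concentration.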

[3] = tested on: Human immunodeficiency virus 1; test: Antiviral activity against HIV1 LAI with RT F227C mutation in MT4 cells by EGFP based replication assay; type: functional, organism-based; details: Human immunodeficiency virus 1, LAI; procedure, shortened: as §1
[4] = tested on: Human immunodeficiency virus 1; test: Antiviral activity against wild type HIV1 LAI infected in MT4 cells by EGFP based replication assay; type: functional, organism-based; details: Human immunodeficiency virus 1, LAI
Procedure, shortened: (§2)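 MT4-LTR-EGFP indicator cells (EGFP under HIV-1 LTR, induced via Tat) mixed with HIV-1 LAI or LAI-derived RT mutant and serial 4-fold compound dilutions; incubated 37 °C for 3 days. EGFP expression read by argon laser-scanning microscopy.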

[5] = tested on: Human immunodeficiency virus 1; test: Antiviral activity against HIV1 LAI with RT K103N and Y181C mutation in MT4 cells by EGFP based replication assay; type: functional, organism-based; details: Human immunodeficiency virus 1, LAI; procedure, shortened: as §1
[6] = Selectivity index, ratio of CC50 for human MT4 cells to EC50 for HIV1 LAI; type: functional
[7] = tested on: Human immunodeficiency virus 1; test: Antiviral activity against HIV1 LAI with RT Y181C mutation in MT4 cells by EGFP based replication assay; type: functional, organism-based; details: Human immunodeficiency virus 1, LAI; procedure, shortened: as §1
[8] = tested on: Human immunodeficiency virus 1; test: Antiviral activity against HIV1 LAI with RT L100I mutation in MT4 cells by EGFP based replication assay; type: functional, organism-based; details: Human immunodeficiency virus 1, LAI; procedure, shortened: as §2
[9] = tested on: Human immunodeficiency virus 1; test: Antiviral activity against HIV1 LAI with RT K103N mutation in MT4 cells by EGFP based replication assay; type: functional, organism-based; details: Human immunodeficiency virus 1, LAI; procedure, shortened: as §1
[10] = tested on: Human immunodeficiency virus 1; test: Antiviral activity against HIV1 LAI with RT L100I and K103N mutation in MT4 cells by EGFP based replication assay; type: functional, organism-based; details: Human immunodeficiency virus 1, LAI; procedure, shortened: as §1
[11] = tested on: Human immunodeficiency virus 1; test: Antiviral activity against HIV1 LAI with RT F227C and V106A mutation in MT4 cells by EGFP based replication assay; type: functional, organism-based; details: Human immunodeficiency virus 1, LAI; procedure, shortened: as §1
[12] = Cmax in Wistar rat at 10 mg/kg, po; type: ADME, organism-based; parameters: dose 10 mg/kg, route oral; details: in vivo
[13] = Metabolic stability in human liver microsomes after 15 mins; type: ADME, Microsome; details: read-out: Stability
Procedure, shortened: (§3)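 Liver microsomes were the 100,000×g pellet of S9 from tissue homogenized in 0.1 M phosphate, pH 7.4. Incubations contained 1 mg/mL protein in 0.1 M phosphate pH 7.4 with an NADPH-generating system, plus a heat-inactivated control. After 5 min preincubation at 37 °C, NADP started the reaction, which ran 15 min and was stopped with DMSO or acetonitrile. Duplicates, LC-MS; fraction remaining relative to T=0.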

[14] = Metabolic stability in rat liver microsomes after 15 mins; type: ADME, Microsome; details: read-out: Stability; procedure, shortened: as §3
[15] = AUC in Wistar rat at 10 mg/kg, po; type: ADME, organism-based; parameters: dose 10 mg/kg, route oral; details: plasma
[16] = AUC in Beagle dog at 10 mg/kg, po; type: ADME, organism-based, Canis lupus familiaris; parameters: dose 10 mg/kg, route oral; details: plasma
[17] = Metabolic stability in dog liver microsomes after 15 mins; type: ADME, Canis lupus familiaris, Microsome; details: read-out: Stability; procedure, shortened: as §3
[18] = Half life in Wistar rat at 10 mg/kg, po after 6 hrs; type: ADME, organism-based; parameters: dose 10 mg/kg, route oral; details: in vivo
[19] = Half life in Beagle dog at 10 mg/kg, po after 23 hrs; type: ADME, organism-based, Canis lupus familiaris; parameters: dose 10 mg/kg, route oral; details: in vivo
[20] = Cmax in Beagle dog at 10 mg/kg, po; type: ADME, organism-based, Canis lupus familiaris; parameters: dose 10 mg/kg, route oral; details: in vivo

Structure (SMILES)	CC50 at 72 h [1] [µM]	EC50 [2] [nM]	EC50 [3] [nM]	EC50 [4] [nM]	EC50 [5] [nM]	Ratio CC50/EC50 [6]	EC50 [7] [nM]	EC50 [8] [nM]	EC50 [9] [nM]	EC50 [10] [nM]	EC50 [11] [nM]	Cmax [12] [ng/mL]	remaining at 0.25 h [13] [%]	remaining at 0.25 h [14] [%]	AUC [15] [ng·h/mL]	AUC [16] [ng·h/mL]	remaining at 0.25 h [17] [%]	half-life [18] [min]	half-life [19] [min]	Cmax [20] [ng/mL]
CC(C)Nc1cccnc1N1CCN(C(=O)c2cc3cc(NS(C)(=O)=O)ccc3[nH]2)CC1 [DELAVIRDINE]	67.2	1020	4560	122	38400	>550	9040	9530	10200	20600	721									
O=C1Nc2ccc(Cl)cc2C(C#CC2CC2)(C(F)(F)F)O1 (single isomer, unassigned) [EFAVIRENZ]	32.3	55	46.9		55		3.9	31	46.4	1460	4.1									
Cc1cc(/C=C/C#N)ccc1Nc1ccnc(Nc2ccc(C#N)cc2)n1	> 25	43.6	1.2	0.9	89.6	>29372	13.4	9.2	0.6	479	1.2									
COc1cc(/C=C/C#N)cc(Cl)c1Nc1ccnc(Nc2ccc(C#N)cc2)n1	0.398	2.5	0.8	0.1	2	3981	1	0.2	0.3	15.8	0.3	199	26	53	410	44500	58	230	870	2180
Cc1cc(/C=C/C#N)cc(C(C)C)c1Nc1ccnc(Nc2ccc(C#N)cc2)n1	11.8	3.8	3.9	4	10.6	2947	11.1	3.1	1.3	38.3	3.2									
Cc1cc(/C=C/C#N)ccc1N(C)c1ccnc(Nc2ccc(C#N)cc2)n1	11.6	16.8	1	1	160	11351	12	2.5	0.7	104	1.5									
Cc1cc(/C=C/C#N)cc(C)c1Nc1ccnc(Nc2ccc(C#N)cc2)n1 [RILPIVIRINE]	2	1.2	0.5		3.2		[…]	0.5	[…]	7.5	0.5	1940	26	73	9650	[…]	65	[…]	1380	1050
Cc1cc(/C=C/C#N)cc(C)c1Oc1ccnc(Nc2ccc(C#N)cc2)n1	> 25	1.6	0.7	0.9	4.3	28302	3.2	0.6	0.2	3.7	0.6									
N#C/C=C/c1ccc(Nc2ccnc(Nc3ccc(C#N)cc3)n2)cc1	> 25	303	98.4	33.9	3950	>737	1520	585	57.7	6440	76.1									
Cc1cc(/C=C/C#N)cc(Cl)c1Nc1ccnc(Nc2ccc(C#N)cc2)n1	2.61	2.3	0.5	0.8	4.1	3316	2.3	0.4	0.1	6.6	0.5	182	39	72	910	17600	60	212	870	1040
Cc1ccnc2c1NC(=O)c1cccnc1N2C1CC1 [NEVIRAPINE]	31.6	5910	827	33.3	14500		7080		1980	3530	2700									
Cc1cc(/C=C\C#N)cc(C)c1Sc1ccnc(Nc2ccc(C#N)cc2)n1	> 25	2.8	1.4	3.7	18.6	>6821	5.8	2.6	0.7	79.2	1.1									
CCc1cc(/C=C/C#N)cc(C)c1Nc1ccnc(Nc2ccc(C#N)cc2)n1	2.55	2.6	1.1	3	5.3	841	4	0.9	0.5	8.2	0.9									
COc1cc(/C=C/C#N)cc(C)c1Nc1ccnc(Nc2ccc(C#N)cc2)n1	0.633	0.9	0.3	0.7	4.3	846	1.9	0.5	< 0.1	21.1	0.3									
